ChEMBL document CHEMBL1126160, “Synthesis and structure-activity relationships of 7-diazabicycloalkylquinolones, including danofloxacin, a new quinolone antibacterial agent for veterinary medicine” (J Med Chem, 1992)
Converted amounts (≈) assume the structure as drawn.

Test system: Bordetella bronchiseptica
Assay: In vitro antibacterial activity against aerobically grown Bordetella bronchiseptica (73A009)
Type: functional
Conditions: not given
Outline: (§1)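 Agar dilution MICs. Aerobic strains were tested on brain heart infusion agar and incubated aerobically at 37 °C for 18–20 h.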

| Structure (SMILES) | MIC [µg/mL] |
| --- | --- |
| CCn1cc(C(=O)O)c(=O)c2cc(F)c(N3CCNCC3)cc21 [NORFLOXACIN] | 6.25 (≈ 19.6 µM) |
| CN1C[C@@H]2C[C@H]1CN2c1c(F)cc2c(=O)c(C(=O)O)cn(C3CC3)c2c1Cl | 0.39 (≈ 0.995 µM) |
| CN1C[C@H]2C[C@@H]1CN2c1cc2c(cc1F)c(=O)c(C(=O)O)cn2C1CC1 | 1.56 (≈ 4.37 µM) |

Test system: Clostridium perfringens
Assay: microbe, parasite or virus in culture
Type: functional
Conditions: not given

| Structure (SMILES) | MIC [µg/mL] |
| --- | --- |
| CCn1cc(C(=O)O)c(=O)c2cc(F)c(N3CCNCC3)cc21 [NORFLOXACIN] | 0.39 (≈ 1.22 µM) |
| CN1C[C@@H]2C[C@H]1CN2c1c(F)cc2c(=O)c(C(=O)O)cn(C3CC3)c2c1Cl | 0.2 (≈ 0.51 µM) |
| CN1C[C@H]2C[C@@H]1CN2c1cc2c(cc1F)c(=O)c(C(=O)O)cn2C1CC1 | 0.2 (≈ 0.56 µM) |

Test system: Escherichia coli
Assay: The Escherichia coli DNA cleavage endpoint value which is the minimum amount of compound required (micro g/mL) to induce detectable cleavage of supercoiled pBR322 substrate to the linear form (gyrase)
Type: functional
Conditions: not given
Outline: (§2)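 DNA gyrase A and B subunits were purified from E. coli overproducers. About 2 units of holoenzyme were incubated with pBR322 in Tris-HCl pH 7.5 containing MgCl2, spermidine, DTT, 0.2 mM ATP, BSA and tRNA. Drug was added as 2-fold serial dilutions, and reactions ran for 60 min at 25 °C. Reactions were stopped with SDS and proteinase K, then run on agarose and stained with ethidium. The endpoint was the lowest concentration giving detectable linear DNA.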

| Structure (SMILES) | MIC [µg/mL] |
| --- | --- |
| CN1C[C@@H]2C[C@H]1CN2c1c(F)cc2c(=O)c(C(=O)O)cn(C3CC3)c2c1Cl | 0.19 (≈ 0.485 µM) |

Test system: Actinobacillus pleuropneumoniae
Assay: In vitro antibacterial activity against anaerobically grown Actinobacillus pleuropneumoniae ([…])
Type: functional
Conditions: not given
Outline: (§3)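 Agar dilution MICs. Anaerobic strains were tested on tryptose agar with 5% bovine blood and incubated 48 h at 39 °C in an anaerobe chamber under N2/CO2/H2 (80:10:10).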

| Structure (SMILES) | MIC [µg/mL] |
| --- | --- |
| CCn1cc(C(=O)O)c(=O)c2cc(F)c(N3CCNCC3)cc21 [NORFLOXACIN] | < 0.05 |
| CN1C[C@@H]2C[C@H]1CN2c1c(F)cc2c(=O)c(C(=O)O)cn(C3CC3)c2c1Cl | < 0.05 |
| CN1C[C@H]2C[C@@H]1CN2c1cc2c(cc1F)c(=O)c(C(=O)O)cn2C1CC1 | 0.05 (≈ 0.14 µM) |

Test system: Pasteurella multocida
Assay: In vivo protective dose was evaluated Pasteurella multocida (59A006) in mouse(sc)
Type: functional
Conditions: read-out: PD50
Outline: (§4)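 Female CF-1 mice (15 g), groups of 10, challenged ip with 0.5 mL bacterial suspension (P. multocida 59A006 or E. coli 51A266 at 3.0 × 10^8 cfu/mL; S. choleraesuis 58B010 at 8.5 × 10^2 cfu/mL). Drug given sc or po at 30 min, 4 h and 24 h after challenge; survival recorded at 96 h; PD50 by probit analysis.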

| Structure (SMILES) | ED50 [mg/kg] |
| --- | --- |
| CN1C[C@H]2C[C@@H]1CN2c1cc2c(cc1F)c(=O)c(C(=O)O)cn2C1CC1 | 0.22 |

Test system: Escherichia coli
Assay: In vivo protective dose was evaluated against Escherichia coli (51A266) in mouse(sc)
Type: functional
Conditions: read-out: PD50
Outline: as §4

| Structure (SMILES) | ED50 [mg/kg] |
| --- | --- |
| CCn1cc(C(=O)O)c(=O)c2cc(F)c(N3CCNCC3)cc21 [NORFLOXACIN] | 0.46 |

Test system: Pasteurella multocida
Assay: In vitro antibacterial activity against aerobically grown Pasteurella multocida (59A006)
Type: functional
Conditions: not given
Outline: as §1

| Structure (SMILES) | MIC [µg/mL] |
| --- | --- |
| CCn1cc(C(=O)O)c(=O)c2cc(F)c(N3CCNCC3)cc21 [NORFLOXACIN] | 0.05 (≈ 0.157 µM) |
| CN1C[C@@H]2C[C@H]1CN2c1c(F)cc2c(=O)c(C(=O)O)cn(C3CC3)c2c1Cl | < 0.05 |
| CN1C[C@H]2C[C@@H]1CN2c1cc2c(cc1F)c(=O)c(C(=O)O)cn2C1CC1 | 0.02 (≈ 0.056 µM) |

Test system: Pasteurella multocida
Assay: In vivo protective dose was evaluated against Pasteurella multocida (59A006) in mouse(po)
Type: functional
Conditions: read-out: PD50
Outline: as §4

| Structure (SMILES) | ED50 [mg/kg] |
| --- | --- |
| CCn1cc(C(=O)O)c(=O)c2cc(F)c(N3CCNCC3)cc21 [NORFLOXACIN] | 0.63 |

Test system: Escherichia coli
Assay: Escherichia coli DNA cleavage endpoint value which is the minimum amount required (in micro g/mL) to induce detectable cleavage of supercoiled pBR322 substrate to linear form (gyrase)
Type: functional
Conditions: read-out: MIC
Outline: as §2

| Structure (SMILES) | minimum concentration inducing gyrase-mediated DNA cleavage [µg/mL] |
| --- | --- |
| CCn1cc(C(=O)O)c(=O)c2cc(F)c(N3CCNCC3)cc21 [NORFLOXACIN] | 0.78 |
| CN1C[C@H]2C[C@@H]1CN2c1cc2c(cc1F)c(=O)c(C(=O)O)cn2C1CC1 | 0.19 |

Test system: Escherichia coli
Assay: In vivo protective dose was evaluated against Escherichia coli (51A266) in mouse(po)
Type: functional
Conditions: read-out: PD50
Outline: as §4

| Structure (SMILES) | ED50 [mg/kg] |
| --- | --- |
| CCn1cc(C(=O)O)c(=O)c2cc(F)c(N3CCNCC3)cc21 [NORFLOXACIN] | 8.84 |

Test system: Salmonella enterica
Assay: In vitro antibacterial activity against aerobically grown Salmonella choleraesuis (58B015)
Type: functional
Conditions: not given

| Structure (SMILES) | MIC [µg/mL] |
| --- | --- |
| CCn1cc(C(=O)O)c(=O)c2cc(F)c(N3CCNCC3)cc21 [NORFLOXACIN] | 0.1 (≈ 0.313 µM) |
| CN1C[C@@H]2C[C@H]1CN2c1c(F)cc2c(=O)c(C(=O)O)cn(C3CC3)c2c1Cl | < 0.05 |
| CN1C[C@H]2C[C@@H]1CN2c1cc2c(cc1F)c(=O)c(C(=O)O)cn2C1CC1 | 0.1 (≈ 0.28 µM) |

Test system: Pasteurella multocida
Assay: In vivo protective dose was evaluated against Pasteurella multocida (59A006) in mouse(sc)
Type: functional
Conditions: read-out: PD50
Outline: as §4

| Structure (SMILES) | ED50 [mg/kg] |
| --- | --- |
| CCn1cc(C(=O)O)c(=O)c2cc(F)c(N3CCNCC3)cc21 [NORFLOXACIN] | 5.54 |

Test system: not listed separately
Assay: In vitro evaluation for antibacterial activity against anaerobically grown Treponema hyodysenteriae (94A007)
Type: functional
Conditions: Brachyspira hyodysenteriae

| Structure (SMILES) | MIC [µg/mL] |
| --- | --- |
| CCn1cc(C(=O)O)c(=O)c2cc(F)c(N3CCNCC3)cc21 [NORFLOXACIN] | 6.25 (≈ 19.6 µM) |
| CN1C[C@@H]2C[C@H]1CN2c1c(F)cc2c(=O)c(C(=O)O)cn(C3CC3)c2c1Cl | 6.25 (≈ 16 µM) |
| CN1C[C@H]2C[C@@H]1CN2c1cc2c(cc1F)c(=O)c(C(=O)O)cn2C1CC1 | 1.56 (≈ 4.37 µM) |

Test system: Trueperella pyogenes
Assay: In vitro antibacterial activity against anaerobically grown Actinomyces pyogenes (14D002)
Type: functional
Conditions: not given
Outline: as §3

| Structure (SMILES) | MIC [µg/mL] |
| --- | --- |
| CCn1cc(C(=O)O)c(=O)c2cc(F)c(N3CCNCC3)cc21 [NORFLOXACIN] | 12.5 (≈ 39.1 µM) |
| CN1C[C@@H]2C[C@H]1CN2c1c(F)cc2c(=O)c(C(=O)O)cn(C3CC3)c2c1Cl | 0.39 (≈ 0.995 µM) |
| CN1C[C@H]2C[C@@H]1CN2c1cc2c(cc1F)c(=O)c(C(=O)O)cn2C1CC1 | 3.13 (≈ 8.76 µM) |

Test system: Escherichia coli
Assay: In vitro antibacterial activity against aerobically grown Escherichia coli (51A538)
Type: functional
Conditions: not given
Outline: as §1

| Structure (SMILES) | MIC [µg/mL] |
| --- | --- |
| CCn1cc(C(=O)O)c(=O)c2cc(F)c(N3CCNCC3)cc21 [NORFLOXACIN] | 0.1 (≈ 0.313 µM) |
| CN1C[C@@H]2C[C@H]1CN2c1c(F)cc2c(=O)c(C(=O)O)cn(C3CC3)c2c1Cl | < 0.05 |
| CN1C[C@H]2C[C@@H]1CN2c1cc2c(cc1F)c(=O)c(C(=O)O)cn2C1CC1 | 0.05 (≈ 0.14 µM) |

Test system: Staphylococcus aureus
Assay: In vitro antibacterial activity against aerobically grown Staphylococcus aureus (54B004)
Type: functional
Conditions: not given
Outline: as §1

| Structure (SMILES) | MIC [µg/mL] |
| --- | --- |
| CCn1cc(C(=O)O)c(=O)c2cc(F)c(N3CCNCC3)cc21 [NORFLOXACIN] | 3.13 (≈ 9.8 µM) |
| CN1C[C@@H]2C[C@H]1CN2c1c(F)cc2c(=O)c(C(=O)O)cn(C3CC3)c2c1Cl | 0.1 (≈ 0.255 µM) |
| CN1C[C@H]2C[C@@H]1CN2c1cc2c(cc1F)c(=O)c(C(=O)O)cn2C1CC1 | 0.39 (≈ 1.09 µM) |

Test system: not listed separately
Assay: In vitro antibacterial activity against Aerobically grown Pasteurella haemolytica (59B018)
Type: functional
Conditions: Mannheimia haemolytica
Outline: as §1

| Structure (SMILES) | MIC [µg/mL] |
| --- | --- |
| CCn1cc(C(=O)O)c(=O)c2cc(F)c(N3CCNCC3)cc21 [NORFLOXACIN] | 0.05 (≈ 0.157 µM) |
| CN1C[C@H]2C[C@@H]1CN2c1cc2c(cc1F)c(=O)c(C(=O)O)cn2C1CC1 | 0.05 (≈ 0.14 µM) |

Test system: not listed separately
Assay: Compound was evaluated for aqueous solubility at pH 7.2
Conditions: buffer

| Structure (SMILES) | solubility [µg/mL] |
| --- | --- |
| CCn1cc(C(=O)O)c(=O)c2cc(F)c(N3CCNCC3)cc21 [NORFLOXACIN] | 350 (≈ 1100 µM) |

Test system: Phocaeicola vulgatus
Assay: In vitro antibacterial activity against anaerobically grown Bacteroides vulgatus (78D029)
Type: functional
Conditions: not given
Outline: as §3

| Structure (SMILES) | MIC [µg/mL] |
| --- | --- |
| CCn1cc(C(=O)O)c(=O)c2cc(F)c(N3CCNCC3)cc21 [NORFLOXACIN] | 25 (≈ 78.3 µM) |
| CN1C[C@@H]2C[C@H]1CN2c1c(F)cc2c(=O)c(C(=O)O)cn(C3CC3)c2c1Cl | 0.78 (≈ 1.99 µM) |
| CN1C[C@H]2C[C@@H]1CN2c1cc2c(cc1F)c(=O)c(C(=O)O)cn2C1CC1 | 3.13 (≈ 8.76 µM) |
